According to ChEMBL document CHEMBL1157841, “Stilbene analogs as inducers of apolipoprotein-I transcription” (Eur J Med Chem, 2010):

How the values were obtained:
Caco-2 [1] = assay: Induction of human ApoA-1 gene expression in human Caco-2 cells co-transfected with luc-beta-galactosidase after 48 hrs assessed as luciferase activity by luminometer relative to control; assay type: functional
Procedure, shortened: (§1)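 Caco-2 cells stably carrying an ApoA-I promoter–luciferase reporter (co-transfected with pRSV-β-galactosidase as transfection control; selected in MEM with 20% calf serum and 0.5 mg/mL G418). Cells seeded, 24 h at 37 °C in 5% CO2, then starved 24 h in 0.5% FBS selection medium. Compounds added at 15 µM in 0.01% DMSO for 48 h. Cells lysed, luciferase read by luminometer and normalized to Bradford protein. Fold induction is taken against untreated cells and against resveratrol, which is run in each experiment.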

Caco-2 [2] = assay: Induction of human ApoA-1 gene expression in human Caco-2 cells co-transfected with luc-beta-galactosidase after 48 hrs assessed as luciferase activity by luminometer relative to resveratrol; assay type: functional; procedure, shortened: as §1
Caco-2 [3] = assay: Induction of human ApoA-1 gene expression in human Caco-2 cells co-transfected with luc-beta-galactosidase at 15 uM after 48 hrs assessed as luciferase activity by luminometer relative to control; assay type: functional; procedure, shortened: as §1
Caco-2 [4] = assay: Cytotoxicity against human Caco-2 cells; assay type: cell-based

| SMILES | fold change (FC) (Caco-2 [1]) | fold change (FC) (Caco-2 [2]) | fold change (FC) (Caco-2 [3]) | Activity (Caco-2 [4]) |
| --- | --- | --- | --- | --- |
| CC(=O)Nc1cc(O)ccc1/C=C/c1ccc(O)cc1 | 0.9 | 0.3 |  |  |
| Oc1ccc(/C=C/c2cc(O)cc(O)c2)cc1 [RESVERATROL] |  |  | 2.6 |  |
| O=C(Nc1ccc(O)cc1)c1ccc(O)cc1 | 1.9 | 0.7 |  |  |
| COc1cc(O)ccc1/C=C/c1ccc(O)cc1 | 12.5 | 4.6 |  |  |
| CN(C)C(=O)c1cc(O)ccc1/C=C/c1ccc(O)cc1 | 1.1 | 0.2 |  |  |
| Oc1ccc(/C=C/c2ccc(O)cc2)cc1 [TRANS-4,4'-DIHYDROXYSTILBENE] | 5.1 | 1.6 |  |  |
| CS(=O)(=O)c1cc(O)ccc1/C=C/c1ccc(O)cc1 | 2 | 0.7 |  |  |
| Oc1ccc(/C=C/c2ccc(O)nc2)cc1 | 1.1 | 0.4 |  |  |
| O=[N+]([O-])c1cc(O)ccc1/C=C/c1ccc(O)cc1 | 9.4 | 2.8 |  |  |
| O=C(Nc1ccccc1)c1ccc(O)cc1 | 1.7 | 0.5 |  |  |
| Oc1ccc(CCc2ccc(O)cc2)cc1 | 3.9 | 1 |  |  |
| CCOC(=O)c1cc(/C=C/c2ccc(O)cc2)ccc1O | 1.1 | 0.4 |  |  |
| O=C(O)c1cc(/C=C/c2ccc(O)cc2)ccc1O | 1.2 | 0.4 |  |  |
| O=C(Nc1ccc(O)cc1)c1ccccc1 | 1.7 | 0.6 |  |  |
| OCc1cccc(-c2nnc(-c3ccc(O)cc3)o2)c1 | 1.4 | 0.5 |  | Non-toxic |
| Oc1ccc(/N=N/c2ccc(O)cc2)cc1 | 3.4 | 1.3 |  |  |
| Oc1cccc(-c2nnc(-c3ccccc3)o2)c1 | 2.2 | 0.6 |  | Non-toxic |
| OCc1cc(O)ccc1/C=C/c1ccc(O)cc1 | 2 | 0.5 |  |  |
| O=S(=O)(Nc1ccc(O)cc1)c1ccc(O)cc1 | 1.3 | 0.4 |  |  |
| Nc1cc(O)ccc1/C=C/c1ccc(O)cc1 | 3.2 | 0.9 |  |  |
| Oc1ccc(-c2nnc(-c3ccccc3)o2)cc1 | 1.9 | 0.5 |  | Non-toxic |
| NC(=O)c1cc(/C=C/c2ccc(O)cc2)ccc1O | 2.7 | 0.7 |  |  |
| Oc1ccc(-c2nnc(-c3cccc(O)c3)o2)cc1 | 3.7 | 0.9 |  | Non-toxic |
